Experiment [1] has as its system CCRF-CEM. In words: Dose that inhibited 50% cell growth of human T-lymphoid CEM cells compared with untreated control. The experiment is classed as functional. The essentials:
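CEM cells in log-phase growth were exposed to serial drug dilutions and kept for three generations, then counted by Coulter counter. ID50 is the dose giving 50% growth inhibition versus untreated control.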

The test system of experiment [2] is Human alphaherpesvirus 3. In words: Effective concentration to show 50% of activity was measured on varicella zoster virus(VZV) cell culture. The experiment is classed as functional, organism-based.
Experiment [3] can be described thus: Effective concentration to show 50% of activity was measured on herpes simplex virus-1 KOS strain cell culture. The experiment is classed as functional, Human alphaherpesvirus 1. In outline:
(§1)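 Plaque reduction assay in Vero cells kept in RPMI 1640 with 10% FBS. HSV-1 was KOS strain and HSV-2 was strain 333. EC50 is based on the reduction in plaques.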

Experiment [4] can be described thus: Effective concentration to show 50% of activity was measured on herpes simplex virus-2 333 strain cell culture. The experiment is classed as functional, Human alphaherpesvirus 2. The essentials: as §1
Experiment [5] concerns CCRF-CEM. In words: The mitochondrial toxicity was measured on human T-lymphoid CEM cells. The experiment is classed as functional. In outline:
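Human T-lymphoid CEM cells were incubated with drug at various concentrations, with medium and drug renewed on days 4 and 6, and harvested on day 8. DNA was extracted in TE (25 mM Tris pH 8.0, 1 mM EDTA), treated with RNase A and proteinase K, slot-blotted and probed with an mtDNA-specific probe.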

The subject of another experiment is Human gammaherpesvirus 4. Put plainly: Effective concentration to show 50% of activity was measured on Epstein Barr virus(EBV) cell culture. The experiment is classed as functional, organism-based. The essentials: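 EBV-producing H-1 cells were kept in RPMI 1640 with 10% FBS. Inhibition of viral growth was read as reduced viral DNA synthesis and expressed as EC50.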

Experiment [6] has as its system Human alphaherpesvirus 3. In words: The effective concentration to show 50% of activity was measured on varicella zoster virus(VZV) cell culture. The experiment is classed as functional, organism-based. The essentials:
(§2)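 VZV Ellen strain was used. Antiviral effect was scored as inhibition of viral DNA synthesis and expressed as EC50.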

Experiment [7] has as its system Human alphaherpesvirus 3. Put plainly: The effective concentration to show 50% of activity was measured on varicella zoster virus(Ellen) cell culture. The experiment is classed as functional, organism-based. The essentials: as §2
Experiment [8] is described as follows: The effective concentration to show 50% of activity was measured on herpes simplex virus-1 with strain KOS cell culture. The experiment is classed as functional, cell-based, Human alphaherpesvirus 1. The essentials: as §1

Where only a bound is given, the exact number is not on record here.

In the experiment with CCRF-CEM [1], `O=c1[nH]c(=O)n([C@H]2O[C@@H](CO)[C@H](O)[C@H]2F)cc1/C=C/Br` gave an ID50 of more than 100 µM. In addition, the EC50 (with Human alphaherpesvirus 3 [2] (Human alphaherpesvirus 3); in [3]; in [4]) was more than 50 µM throughout.

Regarding `O=c1[nH]c(=O)n([C@H]2O[C@@H](CO)[C@H](O)[C@@H]2F)cc1/C=C/Br`, the ID50 in the experiment on CCRF-CEM [1] was more than 100 µM. The EC50 (in the experiment with Human alphaherpesvirus 3 [2] (Human alphaherpesvirus 3); in [3]; in [4]) was more than 50 µM in each case.

With `O=c1[nH]c(=O)n([C@H]2CO[C@H](CO)O2)cc1/C=C/Cl`, the ID50 was more than 25 µM with CCRF-CEM [5] and more than 100 µM in the experiment with CCRF-CEM [1]. The EC50 is more than 30 µM in the experiment on Human alphaherpesvirus 3 [2] (Human alphaherpesvirus 3), more than 50 µM in experiment [3], more than 50 µM in experiment [4] and more than 50 µM in the experiment on Human gammaherpesvirus 4 (human gammaherpesvirus 4).

Turning to `O=c1[nH]c(=O)n([C@@H]2CO[C@H](CO)O2)cc1/C=C/Br`, the values for the ID50 in the experiment on CCRF-CEM [5] and in the experiment on CCRF-CEM [1] were more than 200 µM and more than 100 µM, respectively. The EC50 in the experiment on Human alphaherpesvirus 3 [2] (Human alphaherpesvirus 3) is 0.07 µM; in experiment [3] it was 36 µM; in experiment [4] it was more than 50 µM; with Human gammaherpesvirus 4 (human gammaherpesvirus 4), 0.59 µM.

Consider `O=c1[nH]c(=O)n(C2CS[C@@H](CO)O2)cc1/C=C/Br` (stereo partly drawn), for which the ID50 with CCRF-CEM [1] was more than 100 µM. For the same compound, the EC50 in experiment [3] and in experiment [4] was more than 50 µM in each case.

For `O=c1[nH]c(=O)n([C@@H]2CO[C@@H](CO)O2)cc1/C=C/Br`, in the experiment on CCRF-CEM [1], the ID50 is more than 100 µM. Besides, the EC50 is more than 30 µM in the experiment on Human alphaherpesvirus 3 [2] (Human alphaherpesvirus 3), more than 50 µM in experiment [3], more than 50 µM in experiment [4] and more than 50 µM with Human gammaherpesvirus 4 (human gammaherpesvirus 4).

As for `O=c1[nH]c(=O)n([C@@H]2CO[C@H](CO)O2)cc1/C=C/Cl`, the ID50 with CCRF-CEM [5] was more than 200 µM; with CCRF-CEM [1], more than 100 µM. The EC50 in the experiment with Human alphaherpesvirus 3 [2] (Human alphaherpesvirus 3) is 0.15 µM; in experiment [3], 18 µM; in experiment [4], more than 50 µM; in the experiment with Human gammaherpesvirus 4 (human gammaherpesvirus 4), 0.49 µM.

As to `O=c1[nH]c(=O)n([C@H]2CO[C@H](CO)O2)cc1/C=C/Br`, the values for the ID50 in the experiment on CCRF-CEM [5] and in the experiment on CCRF-CEM [1] were more than 25 µM and more than 100 µM, respectively. For the same compound, the EC50 in the experiment with Human alphaherpesvirus 3 [2] (Human alphaherpesvirus 3) is more than 30 µM; in experiment [3], more than 50 µM; in [4], more than 50 µM; in the experiment with Human gammaherpesvirus 4 (human gammaherpesvirus 4), more than 50 µM.

For the compound `O=c1[nH]c(=O)n([C@@H]2CO[C@H](CO)O2)cc1I`, the results for the ID50 with CCRF-CEM [5] and in the experiment with CCRF-CEM [1] were more than 200 µM and more than 100 µM, respectively. Moreover, the EC50 is 17 µM with Human alphaherpesvirus 3 [6] and 0.033 µM in the experiment on Human gammaherpesvirus 4 (human gammaherpesvirus 4).

As for `O=c1[nH]c(=O)n(C2CO[C@@H](CO)O2)cc1/C=C/Br` (stereo partly drawn), the ID50 in the experiment with CCRF-CEM [1] is more than 100 µM. Besides, the EC50 is 26 µM in the experiment on Human alphaherpesvirus 3 [2] (Human alphaherpesvirus 3), more than 50 µM in [3], more than 50 µM in [4] and more than 50 µM in the experiment on Human gammaherpesvirus 4 (human gammaherpesvirus 4).

As for `O=c1[nH]c(=O)n([C@@H]2CO[C@H](CO)O2)cc1/C=C/I`, the ID50 in the experiment with CCRF-CEM [5] was more than 200 µM; with CCRF-CEM [1] it was more than 100 µM. For the same compound, the EC50 in the experiment on Human alphaherpesvirus 3 [2] (Human alphaherpesvirus 3) was 0.035 µM; in [3], 33 µM; in [4], more than 50 µM; with Human gammaherpesvirus 4 (human gammaherpesvirus 4), 3.91 µM.

Regarding `O=c1[nH]c(=O)n([C@H]2CO[C@H](CO)O2)cc1/C=C/I`, the ID50 was more than 25 µM in the experiment on CCRF-CEM [5] and more than 100 µM in the experiment with CCRF-CEM [1]. The EC50 is more than 30 µM in the experiment on Human alphaherpesvirus 3 [2] (Human alphaherpesvirus 3), more than 50 µM in [3], more than 50 µM in experiment [4] and more than 50 µM in the experiment with Human gammaherpesvirus 4 (human gammaherpesvirus 4).

Take `O=c1[nH]c(=O)n([C@@H]2CO[C@H](CO)O2)cc1Br`: the ID50 in the experiment with CCRF-CEM [5] is more than 200 µM; in the experiment with CCRF-CEM [1] it was more than 100 µM. The EC50 was more than 30 µM with Human alphaherpesvirus 3 [2] (Human alphaherpesvirus 3) and 0.19 µM with Human gammaherpesvirus 4 (human gammaherpesvirus 4).

`O=c1[nH]c(=O)n([C@H]2O[C@@H](CO)[C@H](O)[C@H]2O)cc1/C=C/Br` (stereo in doubt) returned an ID50 in the experiment on CCRF-CEM [5] of more than 200 µM. For the same compound, the EC50 in the experiment on Human alphaherpesvirus 3 [2] was found to be 0.001 µM; in the experiment on Human gammaherpesvirus 4, 47 µM.

In the experiment with CCRF-CEM [1], `O=c1[nH]c(=O)n([C@H]2O[C@@H](CO)[C@H](O)[C@H]2O)cc1/C=C/Br` (stereo in doubt; 4) yielded an ID50 of more than 100 µM. Further, the EC50 (in the experiment with Human alphaherpesvirus 3 [2]; in experiment [3]; in [4]; in the experiment with Human gammaherpesvirus 4 (human gammaherpesvirus 4)) was more than 50 µM throughout.

For `Nc1nc2c(ncn2COCCO)c(=O)[nH]1` [ACYCLOVIR], the results for the ID50 in the experiment on CCRF-CEM [5] and with CCRF-CEM [1] were more than 200 µM and more than 100 µM, respectively. Besides, the EC50 in experiment [3] was determined as 13.6 µM; in the experiment with Human gammaherpesvirus 4 (human gammaherpesvirus 4), 19.7 µM.

On to `O=c1[nH]c(=O)n([C@H]2C[C@H](O)[C@@H](CO)O2)cc1/C=C/Br` [BRIVUDINE], for which the EC50 with Human alphaherpesvirus 3 [7] was more than 50 µM; with Human alphaherpesvirus 3 [2] (Human alphaherpesvirus 3), 0.05 µM; in experiment [3], more than 50 µM; in experiment [4], more than 50 µM; with Human gammaherpesvirus 4 (human gammaherpesvirus 4), more than 50 µM. Also, the ID50 with CCRF-CEM [5] and in the experiment with CCRF-CEM [1] was more than 100 µM throughout.

For `Nc1nc(O)c2ncn(CCC(CO)CO)c2n1` [PENCICLOVIR], the ID50 is more than 200 µM in the experiment on CCRF-CEM [5] and more than 100 µM with CCRF-CEM [1]. The EC50 in experiment [8] was 18 µM; with Human alphaherpesvirus 3 [6], 0.14 µM.

What is called EC50 is the concentration at which the effect is half-maximal. Higher therefore signals a need for much substance.

The record behind these values is ChEMBL document CHEMBL1133761, “Structure-activity relationships of (E)-5-(2-bromovinyl)uracil and related pyrimidine nucleosides as antiviral agents for herpes viruses” (J Med Chem, 2000).
